Laboratory results published in ChEMBL document CHEMBL4184090, “Discovery of novel jaspine B analogues as autophagy inducer” (Bioorg Med Chem Lett, 2018).
Active and inactive are the calls of the source. The rule behind the calls is not given here.

How the values were obtained:
B16-F10 = assay: Antiproliferative activity against mouse B16/F10 cells after 72 hrs by MTT assay; type: functional, cell-based; conditions: B16-F10, 72 h
How it was run: (§1)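 MTT proliferation assay; cells exposed to compounds for 72 h. IC50 is the concentration inhibiting tumor cell proliferation by 50%. Means ± SDs of three independent experiments. 5-Fluorouracil used as positive control.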

PC-3 [1] = assay: Antiproliferative activity against human PC3 cells after 72 hrs by MTT assay; type: functional, cell-based; conditions: PC-3, 72 h; how it was run: as §1
A549 = assay: Antiproliferative activity against human A549 cells after 72 hrs by MTT assay; type: functional, cell-based; conditions: A549, 72 h; how it was run: as §1
MCF7 = assay: Antiproliferative activity against human MCF7 cells after 72 hrs by MTT assay; type: functional, cell-based; conditions: MCF7, 72 h; how it was run: as §1
PC-3 [2] = assay: Induction of apoptosis in human PC3 cells assessed as viable cells at 2 uM after 48 hrs by Annexin V-FITC/propidium iodide staining-based flow cytometric analysis (reference value: 78.2%); type: functional; conditions: PC-3, 48 h, read-out: Activity
PC-3 [3] = assay: Induction of autophagy in human PC3 cells assessed as increase LC3-2 accumulation at 4 uM by confocal microscopic analysis; type: functional, cell-based; conditions: TDE = time-dependent effect
How it was run: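 LC3 immunofluorescence in PC-3 cells imaged by confocal microscopy over time up to 24 h to follow autophagosome formation.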

PC-3 [4] = assay: Induction of morphological changes in human PC3 cells at 3 uM by microscopic analysis; type: functional, cell-based
PC-3 [5] = assay: Induction of mitochondrial membrane potential loss in human PC3 cells at 3 uM after 24 hrs by JC-1 staining-based flow cytometric analysis (reference value: 50.5%); type: functional
PC-3 [6] = assay: Induction of apoptosis in human PC3 cells assessed as viable cells at 1 uM after 48 hrs by Annexin V-FITC/propidium iodide staining-based flow cytometric analysis (reference value: 78.2%); type: functional; conditions: PC-3, 48 h, read-out: Activity
PC-3 [7] = assay: Induction of apoptosis in human PC3 cells assessed as viable cells at 3 uM after 48 hrs by Annexin V-FITC/propidium iodide staining-based flow cytometric analysis (reference value: 78.2%); type: functional; conditions: PC-3, 48 h, read-out: Activity
PC-3 [8] = assay: Induction of apoptosis in human PC3 cells assessed as early apoptotic cells at 3 uM after 48 hrs by Annexin V-FITC/propidium iodide staining-based flow cytometric analysis (reference value: 12.4%); type: functional
PC-3 [9] = assay: Induction of apoptosis in human PC3 cells assessed as late apoptotic cells at 1 uM after 48 hrs by Annexin V-FITC/propidium iodide staining-based flow cytometric analysis (reference value: 9.3%); type: functional
PC-3 [10] = assay: Induction of apoptosis in human PC3 cells assessed as viable cells at 4 uM after 48 hrs by Annexin V-FITC/propidium iodide staining-based flow cytometric analysis (reference value: 78.2%); type: functional; conditions: PC-3, 48 h, read-out: Activity
PC-3 [11] = assay: Induction of apoptosis in human PC3 cells assessed as early apoptotic cells at 2 uM after 48 hrs by Annexin V-FITC/propidium iodide staining-based flow cytometric analysis (reference value: 12.4%); type: functional
PC-3 [12] = assay: Cytotoxicity against human PC3 cells assessed as reduction in cell viability at 3 uM after 48 hrs by MTT assay relative to control; type: functional
How it was run: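 MTT viability read-out in PC-3 cells incubated with a range of concentrations for 48 h; viability expressed relative to untreated control cells.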

PC-3 [13] = assay: Induction of apoptosis in human PC3 cells assessed as late apoptotic cells at 2 uM after 48 hrs by Annexin V-FITC/propidium iodide staining-based flow cytometric analysis (reference value: 9.3%); type: functional
PC-3 [14] = assay: Induction of autophagy in human PC3 cells assessed as increase in beclin-1 expression level by Western blot analysis; type: functional, cell-based
How it was run: (§2)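 Western blot of PC-3 lysates for beclin-1, LC3B-I, LC3B-II and P62 after treatment at increasing concentrations.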

PC-3 [15] = assay: Induction of apoptosis in human PC3 cells assessed as early apoptotic cells at 1 uM after 48 hrs by Annexin V-FITC/propidium iodide staining-based flow cytometric analysis (reference value: 12.4%); type: functional
PC-3 [16] = assay: Induction of autophagy in human PC3 cells assessed as decrease in P62 protein level at 1 uM by Western blot analysis; type: functional, cell-based; how it was run: as §2
PC-3 [17] = assay: Induction of apoptosis in human PC3 cells assessed as late apoptotic cells at 3 uM after 48 hrs by Annexin V-FITC/propidium iodide staining-based flow cytometric analysis (reference value: 9.3%); type: functional
PC-3 [18] = assay: Induction of apoptosis in human PC3 cells assessed as necrotic cells at 4 uM after 48 hrs by Annexin V-FITC/propidium iodide staining-based flow cytometric analysis (reference value: 0.1%); type: functional
PC-3 [19] = assay: Induction of apoptosis in human PC3 cells assessed as necrotic cells at 2 uM after 48 hrs by Annexin V-FITC/propidium iodide staining-based flow cytometric analysis (reference value: 0.1%); type: functional
PC-3 [20] = assay: Induction of apoptosis in human PC3 cells assessed as late apoptotic cells at 4 uM after 48 hrs by Annexin V-FITC/propidium iodide staining-based flow cytometric analysis (reference value: 9.3%); type: functional
PC-3 [21] = assay: Induction of mitochondrial membrane potential loss in human PC3 cells at 2 uM after 24 hrs by JC-1 staining-based flow cytometric analysis (reference value: 50.5%); type: functional
PC-3 [22] = assay: Induction of apoptosis in human PC3 cells assessed as necrotic cells at 3 uM after 48 hrs by Annexin V-FITC/propidium iodide staining-based flow cytometric analysis (reference value: 0.1%); type: functional
PC-3 [23] = assay: Induction of autophagy in human PC3 cells assessed as increase in LC3-2 expression level by Western blot analysis; type: functional, cell-based; how it was run: as §2
PC-3 [24] = assay: Induction of mitochondrial membrane potential loss in human PC3 cells at 1 uM after 24 hrs by JC-1 staining-based flow cytometric analysis (reference value: 50.5%); type: functional
PC-3 [25] = assay: Induction of apoptosis in human PC3 cells assessed as necrotic cells at 1 uM after 48 hrs by Annexin V-FITC/propidium iodide staining-based flow cytometric analysis (reference value: 0.1%); type: functional
PC-3 [26] = assay: Induction of apoptosis in human PC3 cells assessed as early apoptotic cells at 4 uM after 48 hrs by Annexin V-FITC/propidium iodide staining-based flow cytometric analysis (reference value: 12.4%); type: functional
PC-3 [27] = assay: Induction of mitochondrial membrane potential loss in human PC3 cells at 4 uM after 24 hrs by JC-1 staining-based flow cytometric analysis (reference value: 50.5%); type: functional

CCCCCCCCCCNC[C@@H]1OC[C@H](N)[C@@H]1O
IC50 (B16-F10): 29.6 µM | IC50 (PC-3 [1]): 11.9 µM | IC50 (A549): 47.8 µM | IC50 (MCF7): 34.2 µM

CCCCCCCNC[C@@H]1OC[C@H](N)[C@@H]1O
IC50 (B16-F10): > 128 µM | IC50 (PC-3 [1]): 22.4 µM | IC50 (A549): > 128 µM | IC50 (MCF7): > 128 µM

CCCCCCCCCCCNC[C@@H]1OC[C@H](N)[C@@H]1O
IC50 (B16-F10): 19.3 µM | IC50 (PC-3 [1]): 3.33 µM | IC50 (A549): 11.1 µM | IC50 (MCF7): 6.77 µM

CCCCCCCCCNC[C@@H]1OC[C@H](N)[C@H]1O
IC50 (B16-F10): > 128 µM | IC50 (PC-3 [1]): 7.65 µM | IC50 (A549): > 128 µM | IC50 (MCF7): 60.3 µM

CCCCCCCCCCCCNC[C@@H]1OC[C@H](N)[C@H]1O
IC50 (B16-F10): 58.1 µM | IC50 (PC-3 [1]): 2.38 µM | IC50 (A549): 41.1 µM | IC50 (MCF7): 12.6 µM

CCCCCCCCCCCCCCNC[C@@H]1OC[C@H](N)[C@H]1O
IC50 (B16-F10): 64.2 µM | IC50 (PC-3 [1]): 1.99 µM | IC50 (A549): 19.9 µM | IC50 (MCF7): 8.83 µM

O=c1[nH]cc(F)c(=O)[nH]1 [FLUOROURACIL]
IC50 (B16-F10): 6.29 µM | IC50 (PC-3 [1]): 0.53 µM | IC50 (A549): 0.43 µM | IC50 (MCF7): 6.11 µM

CCCCCCCCCCCCCCNC[C@@H]1OC[C@H](N)[C@@H]1O
IC50 (B16-F10): 14.3 µM | IC50 (PC-3 [1]): 1.2 µM | IC50 (A549): 2.85 µM | IC50 (MCF7): 0.72 µM

CCCCCCCCCCNC[C@@H]1OC[C@H](N)[C@H]1O
IC50 (B16-F10): > 128 µM | IC50 (PC-3 [1]): > 128 µM | IC50 (A549): > 128 µM | IC50 (MCF7): 42.7 µM

CCCCCCCCCCCNC[C@@H]1OC[C@H](N)[C@H]1O
IC50 (B16-F10): 88.8 µM | IC50 (PC-3 [1]): 10 µM | IC50 (A549): 9.65 µM | IC50 (MCF7): 13.1 µM

CCCCCCCCCNC[C@@H]1OC[C@H](N)[C@@H]1O
IC50 (B16-F10): 55.2 µM | IC50 (PC-3 [1]): 2.03 µM | IC50 (A549): 22.1 µM | IC50 (MCF7): 12.5 µM

CCCCCCCNC[C@@H]1OC[C@H](N)[C@H]1O
IC50 (B16-F10): > 128 µM | IC50 (PC-3 [1]): > 128 µM | IC50 (A549): > 128 µM | IC50 (MCF7): > 128 µM

CCCCCCCCCCCCNC[C@@H]1OC[C@H](N)[C@@H]1O
viability at 2 µM (PC-3 [2]): 87.7% | Activity (PC-3 [3]): Tde | IC50 (B16-F10): 10.7 µM | Activity (PC-3 [4]): Active | Activity (PC-3 [5]): 88.2% | viability at 1 µM (PC-3 [6]): 89.2% | viability at 3 µM (PC-3 [7]): 80.8% | Activity (PC-3 [8]): 3% | Activity (PC-3 [9]): 8% | viability at 4 µM (PC-3 [10]): 8.5% | Activity (PC-3 [11]): 2.3% | IC50 (PC-3 [1]): 0.85 µM | Activity (PC-3 [12]): 56% | Activity (PC-3 [13]): 9.6% | Activity (PC-3 [14]): Dose-dependent effect | Activity (PC-3 [15]): 2.6% | IC50 (A549): 5.87 µM | Activity (PC-3 [16]): Active | Activity (PC-3 [17]): 15.7% | Activity (PC-3 [18]): 0.2% | Activity (PC-3 [19]): 0.3% | Activity (PC-3 [20]): 81.9% | Activity (PC-3 [21]): 78.6% | Activity (PC-3 [22]): 0.6% | Activity (PC-3 [23]): Dose-dependent effect | Activity (PC-3 [24]): 69.1% | Activity (PC-3 [25]): 0.2% | Activity (PC-3 [26]): 9.3% | IC50 (MCF7): 1.8 µM | Activity (PC-3 [27]): 93%

CCCCCCCCNC[C@@H]1OC[C@H](N)[C@H]1O
IC50 (B16-F10): > 128 µM | IC50 (PC-3 [1]): 13 µM | IC50 (A549): 71.8 µM | IC50 (MCF7): > 128 µM

CCCCCCCCCCCCCC[C@@H]1OC[C@H](N)[C@@H]1O [PACHASTRISSAMINE]
IC50 (B16-F10): 0.5 µM | IC50 (PC-3 [1]): 0.7 µM | IC50 (A549): 1.87 µM | IC50 (MCF7): 2.33 µM

CCCCCCCCNC[C@@H]1OC[C@H](N)[C@@H]1O
IC50 (B16-F10): > 128 µM | IC50 (PC-3 [1]): 13.8 µM | IC50 (A549): > 128 µM | IC50 (MCF7): 96.6 µM
